Data from ChEMBL document CHEMBL2029317, “(Z)-2-(2-bromophenyl)-3-{[4-(1-methyl-piperazine)amino]phenyl}acrylonitrile (DG172): an orally bioavailable PPARβ/δ-selective ligand with inverse agonistic properties” (J Med Chem, 2012).
Calls of active or inactive are those of the source. The rule behind the calls is not given here.

Key:
[1] = Volume of distribution at steady state in CD1 mouse at 1 mg/kg, iv; assay type: ADME, organism-based; design: dose 1 mg/kg, route intravenous; conditions: in vivo, read-out: Vdss
Outline: (§1)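 Male CD-1 mice dosed iv by tail vein (1 mg/kg) or po by gastric gavage (5 mg/kg). Vehicle was DMSO/Solutol HS 15/PBS pH 7.4 (5/5/90, v/v/v). Blood was taken at eight time points from 10 min to 12 h, by parallel sampling of three mice per point. Plasma was acetonitrile-precipitated and analysed by HPLC-MS/MS, and basic PK parameters were derived.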

[2] = target: T1, Peroxisome proliferator-activated receptor alpha (Homo sapiens) (UniProt Q07869); assay: Displacement of fluormone Pan-PPAR Green from PPARalpha at 100 to 1000 nM after 60 mins by TR-FRET assay
T1 sequence (whole entry): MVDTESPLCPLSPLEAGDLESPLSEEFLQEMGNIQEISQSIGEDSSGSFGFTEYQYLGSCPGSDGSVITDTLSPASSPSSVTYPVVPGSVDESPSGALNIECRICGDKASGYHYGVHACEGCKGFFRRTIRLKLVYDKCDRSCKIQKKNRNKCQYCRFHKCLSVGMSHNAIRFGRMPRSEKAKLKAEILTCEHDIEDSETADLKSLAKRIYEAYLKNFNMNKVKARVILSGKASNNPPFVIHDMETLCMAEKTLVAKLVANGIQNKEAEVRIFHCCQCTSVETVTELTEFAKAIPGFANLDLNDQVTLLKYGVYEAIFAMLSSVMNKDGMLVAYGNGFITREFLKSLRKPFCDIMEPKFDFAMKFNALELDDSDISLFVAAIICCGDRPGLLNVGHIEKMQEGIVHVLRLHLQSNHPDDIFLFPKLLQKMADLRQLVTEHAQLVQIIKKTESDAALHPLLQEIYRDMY

[3] = Clearance in CD1 mouse at 1 mg/kg, iv; assay type: ADME, organism-based; design: dose 1 mg/kg, route intravenous; conditions: in vivo; outline: as §1
[4] = target: T2, Peroxisome proliferator-activated receptor gamma (Mus musculus) (UniProt P37238); assay: Antagonist activity at PPARgamma in mouse NIH3T3 cells coexpressing LexA assessed as decrease in GW1929-induced transcriptional activation at 1 uM after 48 hrs by luciferase reporter gene assay relative to control; assay type: functional, cell-based
T2 sequence (whole entry): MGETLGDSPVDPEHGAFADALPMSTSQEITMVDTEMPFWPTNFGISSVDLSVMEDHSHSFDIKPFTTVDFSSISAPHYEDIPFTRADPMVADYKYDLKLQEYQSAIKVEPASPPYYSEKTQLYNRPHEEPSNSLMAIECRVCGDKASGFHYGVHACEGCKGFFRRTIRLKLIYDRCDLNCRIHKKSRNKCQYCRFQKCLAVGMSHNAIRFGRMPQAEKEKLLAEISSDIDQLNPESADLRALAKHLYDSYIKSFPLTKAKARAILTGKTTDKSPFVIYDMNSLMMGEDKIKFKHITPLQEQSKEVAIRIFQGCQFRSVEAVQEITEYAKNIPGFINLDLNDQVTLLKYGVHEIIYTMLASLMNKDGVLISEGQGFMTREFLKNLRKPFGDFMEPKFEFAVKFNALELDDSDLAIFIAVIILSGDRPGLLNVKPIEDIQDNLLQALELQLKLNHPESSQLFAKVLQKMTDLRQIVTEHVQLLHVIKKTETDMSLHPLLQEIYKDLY
Outline: (§2)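 NIH3T3 cells were transfected with LexA-PPARα, -PPARβ/δ or -PPARγ fusion plasmids plus the 7L-TATAi luciferase reporter. From 4 h post-transfection, cells received inhibitory ligand (1 μM) for 48 h. Agonists followed: GW7647 300 nM (PPARα), L165,041 1 μM (PPARβ/δ) or GW1929 300 nM (PPARγ), or agonist solvent. Induction is luciferase activity with agonist relative to solvent; triplicates with t test.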

[5] = target: T3, Peroxisome proliferator-activated receptor delta (Mus musculus) (UniProt P35396); assay: Displacement of fluormone Pan-PPAR Green from mouse recombinant GST-tagged PPARbeta/delta LBD at 1 uM after 60 mins by TR-FRET assay
T3 sequence (whole entry): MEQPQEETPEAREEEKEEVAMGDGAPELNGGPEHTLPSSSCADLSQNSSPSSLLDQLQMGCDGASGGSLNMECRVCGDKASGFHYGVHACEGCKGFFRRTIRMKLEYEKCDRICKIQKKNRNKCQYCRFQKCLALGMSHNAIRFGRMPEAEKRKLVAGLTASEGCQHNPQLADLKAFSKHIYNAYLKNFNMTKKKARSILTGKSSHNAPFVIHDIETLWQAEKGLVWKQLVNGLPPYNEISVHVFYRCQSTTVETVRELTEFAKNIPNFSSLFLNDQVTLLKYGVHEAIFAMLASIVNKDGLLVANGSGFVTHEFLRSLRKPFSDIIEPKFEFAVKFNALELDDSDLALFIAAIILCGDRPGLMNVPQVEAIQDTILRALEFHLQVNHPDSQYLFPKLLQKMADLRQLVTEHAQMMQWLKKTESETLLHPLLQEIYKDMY
Outline: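 Competitive binding by LanthaScreen TR-FRET: recombinant GST-PPARβ/δ LBD, detected through a terbium-labelled anti-GST antibody, was incubated with Fluormone Pan-PPAR Green. Compound was tested at 1 μM. Read-out is the 520 nm/495 nm emission ratio after terbium excitation, as averages of triplicates ± SD.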

[6] = Half life in CD1 mouse plasma at 1 mg/kg, iv; assay type: ADME, organism-based; design: dose 1 mg/kg, route intravenous; outline: as §1
[7] = target: T3, Peroxisome proliferator-activated receptor delta (Mus musculus); assay: Antagonist activity at PPARbeta/delta in mouse NIH3T3 cells coexpressing LexA assessed as decrease in L165,041-induced transcriptional activation at 1 uM after 48 hrs by luciferase reporter gene assay relative to control; assay type: functional, cell-based; outline: as §2
[8] = target: T4, Peroxisome proliferator-activated receptor alpha (Mus musculus) (UniProt P23204); assay: Antagonist activity at PPARalpha in mouse NIH3T3 cells coexpressing LexA assessed as decrease in GW7647-induced transcriptional activation at 1 uM after 48 hrs by luciferase reporter gene assay relative to control; assay type: functional, cell-based; outline: as §2
T4 sequence (whole entry): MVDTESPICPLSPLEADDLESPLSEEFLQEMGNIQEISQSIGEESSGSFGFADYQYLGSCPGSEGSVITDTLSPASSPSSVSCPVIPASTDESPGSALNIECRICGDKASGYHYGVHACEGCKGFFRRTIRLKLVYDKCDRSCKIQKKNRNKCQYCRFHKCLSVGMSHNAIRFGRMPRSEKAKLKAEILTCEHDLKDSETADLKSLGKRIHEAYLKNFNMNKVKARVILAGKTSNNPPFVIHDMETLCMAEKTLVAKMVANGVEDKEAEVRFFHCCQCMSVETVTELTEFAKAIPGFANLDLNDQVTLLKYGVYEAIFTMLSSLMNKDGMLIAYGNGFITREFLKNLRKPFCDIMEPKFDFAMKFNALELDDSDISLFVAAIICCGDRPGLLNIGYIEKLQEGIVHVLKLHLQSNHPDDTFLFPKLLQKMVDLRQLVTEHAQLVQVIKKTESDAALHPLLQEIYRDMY

[9] = target: T5, Peroxisome proliferator-activated receptor delta (Mus musculus, UniProt P35396); assay: Displacement of fluormone Pan-PPAR Green from mouse recombinant GST-tagged PPARbeta/delta LBD after 60 mins by TR-FRET assay
T5 sequence (P35396 whole entry): T3 sequence (whole entry)

SMILES	Vd [1] [L/kg]	Activity [2]	clearance [3] [L/h/kg]	Activity [4]	Activity [5]	half-life [6] [h]	Activity [7]	Activity [8]	IC50 [9] [µM]
CN(C)c1ccc(/C=C(\C#N)c2ccccc2Cl)cc1	6.2	inactive	10.6	inactive	Active	1.27	Active	inactive	0.18
CN1CCN(c2ccc(/C=C(\C#N)c3ccccc3Br)cc2)CC1	12.5	inactive	7.26	inactive	Active	1.27	Active	inactive	0.0269
